Experimental data collected from several papers.
Target: Mitogen-activated protein kinase kinase kinase 11 (MAP3K11, Homo sapiens, UniProt Q16584)

For `COc1ccc(COc2ccc(Cc3cnc(N)nc3N)cc2OC)cc1`, the remaining signal was 101% (cell-free assay; 0.5 µM).
For `Cc1ccc(C(=O)NCc2ccsc2)cc1C#Cc1cn(C(C)C)c2ncnc(N)c12`, the activity vs control was 8% (enzyme activity, inhibitor; 1 µM).
`CC/C(=N\NC(=O)NCc1cccc(O)c1)c1ccc(O)c(C)c1O` gave an inhibition of 9.4% (enzyme activity, inhibitor; 0.1 µM).
The remaining binding of `CC(C)(O)c1cncc(-c2nc3ccc(F)cc3n2C2CC2)c1` is reported as 100% (cell-free assay, competition with immobilised ligand; 1 µM).
For `O=C(NCCCNc1nc(Nc2cccc(NC(=O)N3CCCC3)c2)ncc1C1CC1)C1CCC1`, the remaining activity was 27% (enzyme activity, inhibitor, radiometric; 1 µM).
The activity vs control of `COc1cc(/C=C/C(=O)CC(=O)/C=C/c2ccc(O)c(OC)c2)ccc1O` is reported as 14% (enzyme activity, inhibitor; 1 µM).
`O=C1Nc2ccc(Cl)cc2C1=Cc1cc(Cl)c(O)c(Cl)c1` has a remaining signal of 60.4% (cell-free assay; 0.5 µM).
`Cc1nn(CC(F)(F)F)cc1Nc1ncc(C2CC2)c(NCCCNC(=O)C2CCC2)n1` gave a remaining activity of 94% (enzyme activity, inhibitor, radiometric; 1 µM).
`CCc1ccccc1C(=O)Nc1n[nH]c2c(C)c(F)c(C3C(C#N)=C(C)N(C)C(C)=C3C#N)cc12` gave a remaining binding of 88% (cell-free assay, competition with immobilised ligand; 1 µM).
`Cc1nn(CC(F)(F)F)cc1Nc1nccc(NCCc2cnc[nH]2)n1` has a remaining activity of 94% (enzyme activity, inhibitor, radiometric; 1 µM).
`O=C(NCc1ncc(C(F)(F)F)cc1Cl)c1ccc2c(c1)C1(CCS(=O)(=O)CC1)[C@@H](C1CC1)N2S(=O)(=O)c1ccc(F)cc1` gave a remaining binding of 100% (cell-free assay, competition with immobilised ligand; 1 µM).
`NS(=O)(=O)c1ccc(CNc2nc(Nc3cccc(CN4CCOCC4)c3)ncc2Br)cc1` gave a remaining activity of 34% (enzyme activity, inhibitor, radiometric; 1 µM).
`COc1cc2ncnc(Nc3ccc(F)c(Cl)c3)c2cc1OCCCN1CCOCC1` has a remaining signal of 102% (cell-free assay; 0.5 µM).
With `COc1cc(Nc2cnc(C#N)c(O[C@H](C)CN(C)C)n2)ncc1-c1cnn(C)c1` the remaining activity was 68% (enzyme activity, inhibitor, radiometric; 1 µM).
For `CC(=O)N1CCC(c2ccc(C(=O)NC(=N)N)cc2C(F)(F)F)CC1`, the remaining binding was 100% (cell-free assay, competition with immobilised ligand; 1 µM).
For `Cc1nn(CC(F)(F)F)cc1Nc1nccc(NCCCNC(=O)C2CCC2)n1`, the remaining activity was 106% (enzyme activity, inhibitor, radiometric; 1 µM).
For `O=C1NC(=O)c2cc(Nc3ccc(F)cc3)c(Nc3ccc(F)cc3)cc21`, the remaining signal was 98.4% (cell-free assay; 0.5 µM).
`Cn1nc(C(=O)NCc2ccc(C(=O)O)cc2)cc1-c1ccc2[nH]ccc2c1` gave a remaining binding of 87% (cell-free assay, competition with immobilised ligand; 0.1 µM).
`O=C(NCCCNc1nc(Nc2cccc(NC(=O)N3CCCC3)c2)ncc1I)c1cccs1` gave a remaining activity of 1% (enzyme activity, inhibitor, radiometric; 1 µM).
